Experimental data from ChEMBL document CHEMBL3286225, “Novel carboline derivatives as potent antifungal lead compounds: design, synthesis, and biological evaluation” (ACS Med Chem Lett, 2014).
Converted amounts (≈) assume the structure as drawn. The source made the active and inactive calls. No cut-off for these calls is given here.

Columns and labels:
Cytochrome P450 2C19 = Cytochrome P450 2C19 (Homo sapiens, UniProt P33261); assay: Inhibition of CYP2C19 in human liver microsomes assessed as S-mephenytoin conversion to 4'-hydroxy mephenytoin preincubated for 10 mins followed by NADPH addition measured after 15 mins by LC-MS/MS analysis; assay type: ADME
Pichia kudriavzevii = assay: Antifungal activity against Candida krusei 0710397 after 7 days by serial dilution method; assay type: functional; conditions: Pichia kudriavzevii, 0710397, 168 h
Candida albicans [1] = assay: Antifungal activity against fluconazole-resistant Candida albicans 100 after 24 hrs by serial dilution method in presence of fluconazole; assay type: functional
Outline: (§1)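 Tested in combination with fluconazole against each fluconazole-resistant C. albicans strain. Interaction was scored by fractional inhibitory concentration index (FICI): synergy at FICI ≤ 0.5, indifference at 0.5 < FICI ≤ 4, antagonism at FICI > 4.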

Candida albicans [2] = assay: Antifungal activity against fluconazole-sensitive Candida albicans SC5314 assessed as change in ergosterol composition at 8 ug/ml after 24 hrs by GC-MS analysis (reference value: 90%); assay type: functional
Outline: (§2)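 C. albicans SC5314 exposed to 8 μg/mL for 24 h, sterols analysed by GC-MS with cholesterol internal standard; each sterol expressed as % of total sterol fraction versus no-drug control; average of three independent experiments.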

Trichophyton rubrum = assay: Antifungal activity against Trichophyton rubrum Cmccftla after 7 days by serial dilution method; assay type: functional; conditions: 168 h
Candida albicans [3] = assay: Antifungal activity against fluconazole-resistant Candida albicans 100 after 24 hrs by serial dilution method; assay type: functional; conditions: Candida albicans, 100, 24 h
CYP2C19 = CYP2C19 (Homo sapiens, UniProt P33261); assay: Inhibition of CYP2C19 in human liver microsomes assessed as S-mephenytoin conversion to 4'-hydroxy mephenytoin at 2.5 uM preincubated for 10 mins followed by NADPH addition measured after 15 mins by LC-MS/MS analysis relative to control; assay type: ADME; conditions: probe S-mephenytoin
Candida albicans [4] = assay: Antifungal activity against fluconazole-sensitive Candida albicans SC5314 assessed as thinning of outer sphere of cell wall at 8 ug/ml after 8 hrs by TEM analysis; assay type: functional, organism-based
Outline: (§3)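 Transmission electron microscopy of C. albicans SC5314 cells exposed to 8 μg/mL for 8 h. Untreated cells and cells given fluconazole 8 μg/mL for 8 h served as controls. Cell wall layers, cytoplasmic density and vacuole shape were compared by eye.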

Cytochrome P450 3A4 = Cytochrome P450 3A4 (Homo sapiens, UniProt P08684); assay: Inhibition of CYP3A4 in human liver microsomes assessed as midazolam conversion to 1'-hydroxy midazolam preincubated for 10 mins followed by NADPH addition measured after 15 mins by LC-MS/MS analysis; assay type: ADME
Candida albicans [5] = assay: Inhibition of biofilm formation of fluconazole-resistant Candida albicans 103 after 48 hrs by XTT assay; assay type: functional, organism-based
Outline: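 Biofilm formation by C. albicans SC5314 or 103 in presence of 2–64 μg/mL drug (fluconazole 64 μg/mL reference); quantified by XTT reduction as % of blank control; mean ± standard deviation of three independent experiments, ANOVA and Student t test.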

Candida albicans [6] = assay: Antifungal activity against fluconazole-sensitive Candida albicans SC5314 assessed as abnormal vacuole shape at 8 ug/ml after 8 hrs by TEM analysis; assay type: functional, organism-based; outline: as §3
Candida albicans [7] = assay: Antifungal activity against fluconazole-resistant Candida albicans 07109 after 24 hrs by serial dilution method; assay type: functional; conditions: Candida albicans, 07109, 24 h
CYP3A4 [8] = biological target: T1, CYP3A4 (Homo sapiens, UniProt P08684); assay: Inhibition of CYP3A4 in human liver microsomes assessed as midazolam conversion to 1'-hydroxy midazolam at 25 uM preincubated for 10 mins followed by NADPH addition measured after 15 mins by LC-MS/MS analysis relative to control; assay type: ADME; conditions: probe midazolam
CYP3A4 [9] = biological target: T1, CYP3A4; assay: Inhibition of CYP3A4 in human liver microsomes assessed as testosterone conversion to 6-hydroxy testosterone at 25 uM preincubated for 10 mins followed by NADPH addition measured after 15 mins by LC-MS/MS analysis relative to control; assay type: ADME; conditions: probe testosterone
CYP3A4 [10] = biological target: T1, CYP3A4; assay: Inhibition of CYP3A4 in human liver microsomes assessed as midazolam conversion to 1'-hydroxy midazolam at 2.5 uM preincubated for 10 mins followed by NADPH addition measured after 15 mins by LC-MS/MS analysis relative to control; assay type: ADME; conditions: probe midazolam
Candida albicans [11] = assay: Inhibition of hyphal growth of fluconazole-sensitive Candida albicans SC5314 assessed as appearance of unicellular budding yeast form at 4 to 8 ug/ml after 16 hrs by light microscopic analysis; assay type: functional, organism-based
Outline: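 C. albicans SC5314 was grown in RPMI 1640 at 37 °C for 16 h, without compound or with 2–8 μg/mL. A fluconazole 8 μg/mL control was included. Cell morphology (hyphae, pseudohyphae, budding yeast) was then scored by microscopy.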

Candida albicans [12] = assay: Fungicidal activity against fluconazole-sensitive Candida albicans SC5314 after 12 to 48 hrs; assay type: functional, organism-based
Outline: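 Time-kill assay starting from 10^5 CFU/mL C. albicans SC5314. Test concentrations ranged from 2–32 μg/mL. Untreated and fluconazole 32 μg/mL controls were included. Viable counts (CFU/mL) were taken at 0, 12, 24 and 48 h of incubation.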

Candida albicans [13] = assay: Antifungal activity against fluconazole-resistant Candida albicans 805 after 24 hrs by serial dilution method; assay type: functional; conditions: Candida albicans, 805, 24 h
Candida albicans [14] = assay: Antifungal activity against fluconazole-sensitive Candida albicans SC5314 assessed as change in lanosterol composition at 8 ug/ml after 24 hrs by GC-MS analysis (reference value: 1.5%); assay type: functional; outline: as §2
Candida albicans [15] = assay: Antifungal activity against fluconazole-sensitive Candida albicans SC5314 assessed as change in eburicol composition at 8 ug/ml after 24 hrs by GC-MS analysis relative to control; assay type: functional; outline: as §2
Candida albicans [16] = assay: Antifungal activity against fluconazole-resistant Candida albicans 07109 after 24 hrs by serial dilution method in presence of fluconazole; assay type: functional; outline: as §1
WI-38 = assay: Cytotoxicity against human WI38 cells by MTT assay; assay type: cell-based
CYP3A4 [17] = biological target: T1, CYP3A4; assay: Inhibition of CYP3A4 in human liver microsomes assessed as testosterone conversion to 6-hydroxy testosterone at 2.5 uM preincubated for 10 mins followed by NADPH addition measured after 15 mins by LC-MS/MS analysis relative to control; assay type: ADME; conditions: probe testosterone

T1 sequence (P08684 whole entry): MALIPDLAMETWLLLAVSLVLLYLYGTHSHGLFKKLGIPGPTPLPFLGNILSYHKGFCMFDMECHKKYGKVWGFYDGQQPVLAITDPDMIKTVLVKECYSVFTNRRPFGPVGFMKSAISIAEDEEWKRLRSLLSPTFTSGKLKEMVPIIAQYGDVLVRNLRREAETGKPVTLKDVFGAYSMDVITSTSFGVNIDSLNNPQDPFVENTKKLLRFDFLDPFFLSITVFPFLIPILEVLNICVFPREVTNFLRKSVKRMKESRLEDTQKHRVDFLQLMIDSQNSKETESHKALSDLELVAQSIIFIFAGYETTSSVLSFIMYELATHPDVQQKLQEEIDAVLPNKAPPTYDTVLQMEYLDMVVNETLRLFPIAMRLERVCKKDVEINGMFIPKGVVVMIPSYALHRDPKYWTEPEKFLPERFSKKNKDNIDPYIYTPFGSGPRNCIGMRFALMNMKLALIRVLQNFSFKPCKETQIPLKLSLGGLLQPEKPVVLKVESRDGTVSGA
Chain of Cytochrome P450 2C19 (P33261 whole entry): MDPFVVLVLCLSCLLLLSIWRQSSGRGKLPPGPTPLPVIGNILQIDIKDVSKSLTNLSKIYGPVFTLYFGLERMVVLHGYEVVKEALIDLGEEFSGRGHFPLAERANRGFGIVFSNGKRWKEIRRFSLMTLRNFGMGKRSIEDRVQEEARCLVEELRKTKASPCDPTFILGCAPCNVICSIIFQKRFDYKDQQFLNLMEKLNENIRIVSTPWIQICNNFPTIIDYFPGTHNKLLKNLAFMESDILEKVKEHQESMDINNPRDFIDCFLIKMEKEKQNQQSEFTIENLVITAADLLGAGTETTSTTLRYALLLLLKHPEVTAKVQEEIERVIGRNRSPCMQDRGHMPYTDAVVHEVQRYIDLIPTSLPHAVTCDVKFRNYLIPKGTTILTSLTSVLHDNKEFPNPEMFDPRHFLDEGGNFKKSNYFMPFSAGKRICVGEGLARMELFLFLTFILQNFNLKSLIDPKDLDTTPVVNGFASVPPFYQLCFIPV
Chain of CYP2C19 (P33261 whole entry): as above
Chain of Cytochrome P450 3A4 (P08684 whole entry): as the sequence (P08684 whole entry) above

## Fc1ccc2c(c1)c1c(n2CCCOc2ccc(Cl)cc2)CCNC1
Cytochrome P450 2C19
  IC50: > 25 µM
Pichia kudriavzevii
  MIC80: 4 µg/mL (≈ 11.1 µM)
Candida albicans [1]
  fractional inhibitory concentration index (FICI): 0.252
Candida albicans [2]
  Activity: 40.2%
Trichophyton rubrum
  MIC80: 2 µg/mL (≈ 5.57 µM)
Candida albicans [3]
  MIC80: 4 µg/mL (≈ 11.1 µM)
CYP2C19
  inhibition at 0.25 h, 2.5 µM: 5%
Candida albicans [4]
  Activity: Active
Cytochrome P450 3A4
  IC50: 50 µM
Candida albicans [5]
  inhibition: Dose-dependent effect
Candida albicans [6]
  Activity: Active
Candida albicans [7]
  MIC80: 4 µg/mL (≈ 11.1 µM)
CYP3A4 [8]
  inhibition at 0.25 h, 25 µM: 50%
CYP3A4 [9]
  inhibition at 0.25 h, 25 µM: -35%
CYP3A4 [10]
  inhibition at 0.25 h, 2.5 µM: -10%
Candida albicans [11]
  growth inhibition (GI): Active
Candida albicans [12]
  Activity: Dose-dependent effect
Candida albicans [13]
  MIC80: 4 µg/mL (≈ 11.1 µM)
Candida albicans [14]
  Activity: 12.2%
Candida albicans [15]
  Activity: 12.4%
Candida albicans [16]
  fractional inhibitory concentration index (FICI): 0.252
WI-38
  IC50: > 40 µg/mL
CYP3A4 [17]
  inhibition at 0.25 h, 2.5 µM: -10%
